Screens: PubChem, The Scripps Research Institute Molecular Screening Center
Shown are actives, neighbours in structure and some others; about 3.1% of the full set was active somewhere.
OX1R antag-1 – antagonists of human orexin 1 receptor (OX1R). Orexin/Hypocretin receptor type 1 (Homo sapiens), O43613. OX1R-expressing cells, FRET antagonist read-out. inhibition, % at 6.6 µM. 330,000 compounds, 1.8% hits. AID 485270, 2010; in the data active = inhibition mostly above about 38%, no sharp cut-off; inactive = mostly below about 40%;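 also: 0% = agonist challenge alone and 100% = reference antagonist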
OX1R antag-2 – OX1R (HCRTR1) antagonists, primary screen, fluorescence, CHO/OX1R cells, Fluo-8 calcium, orexin A | Fluo-8 calcium fluorescence | inhibition, % at 5 µM | 330,000 compounds, 0.43% hits | AID 434989, 2010;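 active = inhibition above its plate's threshold, mean inhibition of all tested compounds on the plate plus 3 SD, cut at about 37% in these data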;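 also: 0% = orexin A challenge wells and 100% = SB-334867-A antagonist wells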
GalR3 antagonist – GalR3 antagonists in HEK293 cells, primary screen, cell-based, fluorescence readout | Galanin receptor type 3 (Homo sapiens), O60755 | HEK293 GalR3-CNG cAMP membrane potential fluorescence; galR3 body fused to GalR1 C-terminus | inhibition, % at 3 µM | 360,000 compounds, 0.44% hits;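 active = inhibition above the screen-wide average plus 3 SD, cut at about 13% in these data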;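 also: forskolin and galanin both at EC90 stimulate the cells; cAMP rise reported by CNG channel membrane potential dye signal; 0% = forskolin plus galanin with DMSO and 100% = forskolin alone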
Target sequence (O60755 1-299 limits assumed): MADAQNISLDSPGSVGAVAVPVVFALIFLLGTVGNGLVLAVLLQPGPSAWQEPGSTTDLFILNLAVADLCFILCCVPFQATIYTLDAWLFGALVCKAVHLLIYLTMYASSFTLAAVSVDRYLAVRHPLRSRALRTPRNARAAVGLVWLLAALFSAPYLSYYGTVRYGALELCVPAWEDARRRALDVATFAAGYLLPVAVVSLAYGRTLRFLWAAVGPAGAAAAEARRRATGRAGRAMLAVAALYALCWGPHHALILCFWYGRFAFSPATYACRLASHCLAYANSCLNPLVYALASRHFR
CHO parental Ca – ATP-evoked calcium signal inhibitors, parental CHO, primary screen, counter-screen for OX1R antagonist project, cell-based, fluorescence, Fluo-8 calcium dye; parental CHO-K1, ATP-induced calcium, Fluo-8 fluorescence; inhibition, % at 5.6 µM; 330,000 compounds, 0.63% hits;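 active = inhibition above that plate's mean sample inhibition plus 3 SD, cut at about 26% in these data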;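 also: 0% = ATP-challenged DMSO wells and 100% = DMSO wells without ATP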
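Test system: untransfected parental CHO cell line. Compound: one dose, 5.6 µM nominal. Detection: intracellular calcium via Fluo-8 no-wash fluorescent dye. Measure: % inhibition. Benchmarks: ATP-challenged DMSO wells low, unchallenged DMSO wells high.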
GPR7 antagonist – GPR7 receptor antagonists, primary screen, cell-based, fluorescence, single concentration. Neuropeptides B/W receptor type 1 (Homo sapiens), P48145. GPR7-expressing cells, fluorescence antagonist assay. inhibition, % at 4.4 µM. 290,000 compounds, 1.1% hits; in the data active = inhibition above about 16%, passing the limit was not always enough;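 also: cells stimulated with the agonist NPW; 0% = agonist with vehicle and 100% = vehicle without agonist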
GPR7 antag conf – GPR7 receptor antagonists, confirmation, cell-based, fluorescence, single concentration; shares compounds with GPR7 antagonist; GPR7-expressing cells, calcium fluorescence antagonist mode; inhibition, % at 4.4 µM; 2,400 compounds, 52% hits; in the data active = inhibition above about 24%;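 also: stimulated with the GPR7 agonist NPW; 0% = agonist plus vehicle and 100% = vehicle alone without agonist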
MCHR1 antag – MCHR1 antagonists in cells, counter-screen for GPR7 antagonist project, cell-based, fluorescence, human | shares compounds with GPR7 antagonist | AID 2148, 2009 | inhibition, % at 4.4 µM | 2,400 compounds, 62% hits | MCHR1-expressing cells, fluorescence antagonist assay; in the data active = inhibition above about 22%;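 also: 0% = vehicle with agonist and 100% = vehicle without agonist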
Starred values were filed as active, the others as inactive; . = not tested or not shown.

SMILES | OX1R antag-1 | OX1R antag-2 | GalR3 antagonist | CHO parental Ca | GPR7 antagonist | GPR7 antag conf | MCHR1 antag
CN1CCC(NC(=O)c2cc(-c3cccc(Br)c3)nc3ccccc23)CC1 | 12 | -1 | -2 | -17 | 42* | 37* | 32*
Cc1ccc(NC(=O)CCN2C(=O)c3ccccc3C2=O)c(C)c1 | 0 | -14 | -8 | -7 | -13 | . | .
CC1CN(C(=O)c2ccc(NS(=O)(=O)c3ccc(C(C)(C)C)cc3)cc2)CC(C)O1 (stereo unspecified) | . | . | -2 | . | 33* | 32* | 42*
COc1ccc(CNCCC(c2ccc(F)cc2)c2ccc(OC(C)C)cc2)cc1OC (stereo unspecified) | 6 | -1 | -5 | 5 | 32* | 43* | 77*
O=C(CSc1nnc(-c2ccc(Cl)cc2)n1Cc1ccco1)NCc1ccc2c(c1)OCO2 | 25 | -19 | -5 | -20 | 34* | 32* | 24*
CCCC[C@@H]1Cc2[nH][nH]c(=O)c2[C@H](c2cccc3ccccc23)O1 | . | . | -7 | . | . | . | .
COc1ccc(C)cc1NC(=O)c1ccc(N(C)S(C)(=O)=O)cc1 | 16 | -15 | -2 | -14 | 31* | 7 | 16
Cc1cccn2c(=O)c3cc(C(=O)NC4CCCC4)n(C)c3nc12 | 23 | -28 | 1 | -22 | 1 | . | .
COc1ccc(C2Nc3ccccc3C(=O)N2Cc2ccco2)cc1COc1ccccc1F (stereo unspecified) | 41 | 0 | -7 | 5 | 26* | 25* | 36*
O=C(COC(=O)c1ccc(Cl)nc1)NCCc1ccccc1 | 0 | -14 | 4 | -18 | . | . | .
CC(C)n1cc(NC(=O)c2cc(-c3ccccc3)on2)cn1 | 11 | -12 | 12 | -5 | 24* | 14 | 30*
Cc1onc(-c2ccccc2)c1C(=O)N1CCN(C(=O)C(=O)c2cccc(C(F)(F)F)c2)CC1 | . | . | -5 | . | . | . | .
CC(C)N1CCN(Cc2cccc3nonc23)CC1CCO (stereo unspecified) | 16 | -14 | -7 | -4 | -7 | . | .
COc1ccc(C[C@H]2CN3C(=NC[C@@H]3Cc3ccccc3)N2CCNC(=O)CCC2CCCCC2)cc1 | 9 | -16 | -7 | -39 | 37* | 52* | 39*
O=C(C[n+]1cc(-c2ccccc2)n2c1CCCCC2)c1ccc(Cl)cc1 | 7 | 5 | 1 | -7 | 8 | . | .
CC(C)c1nnc(NC(=O)C2CCCN2C(=O)Nc2cccc(Cl)c2)s1 (stereo unspecified) | 30 | -23 | -9 | -4 | 12 | . | .
O=C(CSc1nnnn1-c1cccc(C(=O)O)c1)NC(c1ccccc1)c1ccccc1 | 13 | 6 | -3 | 5 | -8 | . | .
N#Cc1cccc(C(=O)C(=O)N2CCC(Cc3ccccc3)CC2)c1 | . | . | -7 | . | . | . | .
COc1ccc(S(=O)(=O)N2CCOCC2)cc1C(=O)N1CCCCC1 | 3 | 4 | 0 | -2 | -14 | . | .
COCCCNC(=O)c1ccc2nc3ccccc3c(=O)n2c1 | 35 | -23 | -8 | -13 | -4 | . | .
COc1ccc(NC(=O)CCc2nnc3ccc(N4CCN(c5cccc(OC)c5)CC4)nn23)cc1 | 9 | -14 | -6 | -23 | 25* | 1 | 33*
CCN(CC)CCn1nc2c3c(cccc3c1=O)-c1ccccc1-2 | 22 | -5 | -6 | -3 | -11 | . | .
c1ccc(-c2ccc(OCCCNC3CCCC3)cc2)cc1 | 1 | -7 | -4 | -1 | 21* | 23 | 21
Cc1ccc(NC(=O)CSc2nnc(-c3ccncc3)n2C)cc1C | 14 | -4 | -4 | -6 | 83* | -7 | 1
Cc1ccc(-c2noc(=O)n2CC(=O)Nc2ccc(S(=O)(=O)NC3CC3)cc2)cc1 | 8 | 15 | -8 | 7 | 23* | 47* | 30*
